Laboratory results: paper PMC12777986 (RSC Medicinal Chemistry, 2025)
Entries after “also recorded” stand apart in the source; their conditions may differ.

How the values were obtained:
PCFT transporter = target: T1, PCFT transporter (Homo sapiens, UniProt Q96NT5); assay: Folate uptake assay in Caco-2 cell monolayers; assay type: cell-based; conditions: Caco-2, pH 5.5, read-out: inhibition of folate uptake
T1 sequence (Q96NT5 1-459): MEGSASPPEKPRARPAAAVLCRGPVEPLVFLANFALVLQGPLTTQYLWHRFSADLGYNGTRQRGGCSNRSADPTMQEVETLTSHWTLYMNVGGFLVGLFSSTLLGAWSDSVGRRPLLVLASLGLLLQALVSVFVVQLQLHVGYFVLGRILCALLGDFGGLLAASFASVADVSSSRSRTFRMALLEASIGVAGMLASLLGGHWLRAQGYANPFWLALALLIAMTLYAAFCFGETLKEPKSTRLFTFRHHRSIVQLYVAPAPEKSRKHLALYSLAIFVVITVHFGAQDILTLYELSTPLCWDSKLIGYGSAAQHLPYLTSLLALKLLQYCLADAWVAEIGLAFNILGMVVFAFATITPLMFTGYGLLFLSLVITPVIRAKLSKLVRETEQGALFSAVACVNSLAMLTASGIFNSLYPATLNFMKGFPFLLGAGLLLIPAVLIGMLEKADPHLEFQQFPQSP
How it was run: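 Caco-2 cells were grown in high-glucose DMEM with 10% FBS, penicillin/streptomycin and NEAA, seeded at 3 × 10^4 cells/well and differentiated 8–10 days. Monolayers were pre-incubated 30 min at 37 °C in HBSS/10 mM MES pH 5.5 with compound (50 μM), pemetrexed or DMSO, then exposed 6 min to 10 nM [3H]folic acid ± inhibitor. Uptake was counted by scintillation, normalized to BCA protein and expressed as % of vehicle. Run in duplicate.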

C. elegans strain N2 = assay: C. elegans lifespan assay; assay type: in vivo; conditions: for maximal lifespan: untreated 27 d
CYP2C9 = CYP2C9 (Homo sapiens, UniProt P11712); assay: Human liver microsome CYP inhibition assay, CYP2C9; assay type: biochemical; conditions: human liver microsomes
Chain of CYP2C9 (P11712 whole entry, canonical isoform): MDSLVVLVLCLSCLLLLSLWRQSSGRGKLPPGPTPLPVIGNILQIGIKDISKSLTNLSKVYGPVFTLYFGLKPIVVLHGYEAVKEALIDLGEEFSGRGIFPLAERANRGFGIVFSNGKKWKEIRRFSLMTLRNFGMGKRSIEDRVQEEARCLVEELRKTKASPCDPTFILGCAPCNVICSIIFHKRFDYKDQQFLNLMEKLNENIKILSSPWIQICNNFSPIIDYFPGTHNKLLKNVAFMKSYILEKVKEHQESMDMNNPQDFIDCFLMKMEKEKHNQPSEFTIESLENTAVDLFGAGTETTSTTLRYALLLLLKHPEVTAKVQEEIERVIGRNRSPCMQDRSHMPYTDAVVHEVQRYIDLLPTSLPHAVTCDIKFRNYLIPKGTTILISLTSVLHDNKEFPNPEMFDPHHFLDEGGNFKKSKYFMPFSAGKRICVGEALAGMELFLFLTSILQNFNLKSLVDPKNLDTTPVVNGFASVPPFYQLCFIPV
How it was run: (§1)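 Human liver microsomes were mixed with an isoform-specific CYP substrate and either compound or a positive-control inhibitor, then pre-incubated at 37 °C for 30 min. Reactions were started by adding an NADPH-regenerating system.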

CYP1A2 = target: T2, CYP1A2 (Homo sapiens, UniProt P05177); assay: Human liver microsome CYP inhibition assay, CYP1A2; assay type: biochemical; conditions: human liver microsomes
T2 sequence (P05177 1-516): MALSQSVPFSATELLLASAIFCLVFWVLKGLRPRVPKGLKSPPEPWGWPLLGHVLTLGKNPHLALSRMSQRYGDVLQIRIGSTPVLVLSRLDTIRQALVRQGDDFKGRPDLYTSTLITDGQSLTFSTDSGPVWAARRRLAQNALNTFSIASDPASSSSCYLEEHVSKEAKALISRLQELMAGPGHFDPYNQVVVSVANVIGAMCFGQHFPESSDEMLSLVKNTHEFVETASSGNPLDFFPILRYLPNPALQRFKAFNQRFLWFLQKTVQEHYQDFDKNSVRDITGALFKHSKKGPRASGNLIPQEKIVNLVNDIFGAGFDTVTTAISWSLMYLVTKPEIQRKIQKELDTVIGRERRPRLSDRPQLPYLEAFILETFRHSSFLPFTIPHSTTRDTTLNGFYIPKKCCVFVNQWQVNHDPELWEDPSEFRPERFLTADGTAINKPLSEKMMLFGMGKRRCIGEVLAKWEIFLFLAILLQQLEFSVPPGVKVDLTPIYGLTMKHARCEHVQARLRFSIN
How it was run: as §1

CYP2C8 = target: T3, CYP2C8 (Homo sapiens, UniProt P10632); assay: Human liver microsome CYP inhibition assay, CYP2C8; assay type: biochemical; conditions: human liver microsomes
T3 sequence (P10632 1-490): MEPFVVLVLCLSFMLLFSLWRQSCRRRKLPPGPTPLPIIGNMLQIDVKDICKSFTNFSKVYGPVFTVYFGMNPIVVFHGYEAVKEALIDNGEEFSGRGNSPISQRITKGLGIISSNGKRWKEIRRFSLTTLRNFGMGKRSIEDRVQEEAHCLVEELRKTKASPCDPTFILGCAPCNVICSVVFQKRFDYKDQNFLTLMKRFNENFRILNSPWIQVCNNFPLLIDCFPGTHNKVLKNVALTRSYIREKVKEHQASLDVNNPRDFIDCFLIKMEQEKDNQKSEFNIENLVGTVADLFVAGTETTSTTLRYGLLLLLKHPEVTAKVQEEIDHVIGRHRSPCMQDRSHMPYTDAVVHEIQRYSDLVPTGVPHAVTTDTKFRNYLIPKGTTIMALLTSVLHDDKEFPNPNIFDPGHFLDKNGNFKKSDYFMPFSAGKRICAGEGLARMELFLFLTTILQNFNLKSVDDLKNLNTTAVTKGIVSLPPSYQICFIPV
How it was run: as §1

[1] = Stability in human plasma; assay type: in vitro ADME; conditions: 2 μM, after 4 h
CYP2B6 = target: T4, CYP2B6 (Homo sapiens, UniProt P20813); assay: Human liver microsome CYP inhibition assay, CYP2B6; assay type: biochemical; conditions: human liver microsomes
T4 sequence (P20813 1-491): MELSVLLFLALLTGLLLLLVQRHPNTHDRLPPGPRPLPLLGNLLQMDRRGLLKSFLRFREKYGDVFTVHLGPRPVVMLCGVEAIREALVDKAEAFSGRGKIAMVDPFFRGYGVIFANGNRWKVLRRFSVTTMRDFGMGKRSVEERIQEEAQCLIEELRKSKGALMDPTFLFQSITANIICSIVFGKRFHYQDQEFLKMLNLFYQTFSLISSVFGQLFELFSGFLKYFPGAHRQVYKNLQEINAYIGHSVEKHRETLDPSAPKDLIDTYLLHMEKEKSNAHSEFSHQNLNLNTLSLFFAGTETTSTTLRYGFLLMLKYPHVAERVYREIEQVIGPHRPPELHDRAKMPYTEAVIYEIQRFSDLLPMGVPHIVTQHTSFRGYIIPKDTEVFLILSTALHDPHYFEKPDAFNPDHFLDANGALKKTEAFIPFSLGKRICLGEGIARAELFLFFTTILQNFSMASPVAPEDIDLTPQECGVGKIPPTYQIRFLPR
How it was run: as §1

[2] = Plasma protein binding, rapid equilibrium dialysis; assay type: in vitro ADME; conditions: human, pH 7.4
How it was run: (§2)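 Equilibrium dialysis (RED): compound was spiked at 2 μM into human or CD1 mouse plasma against PBS pH 7.4. Warfarin served as positive control. Plates were shaken gently at 37 °C for 6 h, and both chambers were quantified by LC–MS to give the unbound fraction.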

[3] = Stability in mouse liver microsomes; assay type: in vitro ADME, mouse (strain CD1); conditions: 2 μM, after 2 h
How it was run: (§3)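 Compound (2 μM) was incubated at 37 °C with human or CD1 mouse liver microsome suspension. The reaction was initiated by adding NADPH as CYP cofactor.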

[4] = Single-dose safety observation and gross necropsy in rats; assay type: in vivo, male Sprague–Dawley rats
How it was run: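 Male Sprague–Dawley rats (n = 3/group) were housed in metabolic cages and fasted overnight, with food returned 4 h post-dose. They received one oral gavage of 100 or 200 mg kg−1 (10 mL kg−1) in 40% DMSO/60% 0.5% methyl cellulose. Animals were monitored for 14 days, with body weight recorded before dosing and on days 7 and 14. Gross necropsy was done after CO2 euthanasia.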

CYP3A4 = CYP3A4 (Homo sapiens, UniProt P08684); assay: Human liver microsome CYP inhibition assay, CYP3A4; assay type: biochemical; conditions: human liver microsomes
Chain of CYP3A4 (P08684 whole entry): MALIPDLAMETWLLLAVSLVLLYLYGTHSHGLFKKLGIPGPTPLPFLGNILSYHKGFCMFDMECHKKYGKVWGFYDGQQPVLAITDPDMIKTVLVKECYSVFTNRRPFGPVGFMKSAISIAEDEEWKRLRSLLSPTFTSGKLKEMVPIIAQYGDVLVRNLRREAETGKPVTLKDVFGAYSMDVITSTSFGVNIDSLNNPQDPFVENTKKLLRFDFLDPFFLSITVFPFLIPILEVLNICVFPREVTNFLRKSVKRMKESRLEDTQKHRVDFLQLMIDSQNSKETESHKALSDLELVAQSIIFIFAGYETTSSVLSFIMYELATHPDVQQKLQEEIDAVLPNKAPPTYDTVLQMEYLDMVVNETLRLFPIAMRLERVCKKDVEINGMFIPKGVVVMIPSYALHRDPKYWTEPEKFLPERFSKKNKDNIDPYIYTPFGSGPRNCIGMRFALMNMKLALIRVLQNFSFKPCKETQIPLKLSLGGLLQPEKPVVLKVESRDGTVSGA
How it was run: as §1

[5] = Stability in human liver microsomes; assay type: in vitro ADME; conditions: 2 μM, after 2 h
How it was run: as §3

HepG2 cells = assay: HepG2 cytotoxicity assay; assay type: cell-based, human; conditions: 50 μM
How it was run: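 HepG2 cells were kept in DMEM with 10% FBS and penicillin/streptomycin at 37 °C, 5% CO2, seeded ~5000 cells/well and allowed to attach overnight. Serial dilutions of compound in medium were added, with 0.1% DMSO vehicle and terfenadine as positive control. Viability was read by CellTiter-Glo ATP luminescence and normalized to vehicle as % viability per concentration.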

[6] = Stability in mouse plasma; assay type: in vitro ADME, mouse (strain CD1); conditions: 2 μM, after 4 h
[7] = Plasma protein binding, rapid equilibrium dialysis; assay type: in vitro ADME, mouse (strain CD1); conditions: CD1, mouse, pH 7.4
How it was run: as §2

[8] = Single-dose pharmacokinetics in rats; assay type: in vivo, male Sprague–Dawley rats; conditions: rats vs mice, oral single dose
How it was run: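 Male Sprague–Dawley rats with jugular vein cannulas (n = 3/group) were fasted overnight, with food returned 4 h post-dose. Single oral gavage of 100 or 200 mg kg−1 (10 or 20 mg mL−1; 10 mL kg−1) in 40% DMSO/60% 0.5% methyl cellulose. Cannula blood was drawn at 0.5, 1, 2, 4, 6, 8 and 24 h into K2EDTA, spun to plasma at 5 °C and stored at −70 °C for PK analysis.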

CYP2D6 = CYP2D6 (Homo sapiens, UniProt P10635); assay: Human liver microsome CYP inhibition assay, CYP2D6; assay type: biochemical; conditions: human liver microsomes
Chain of CYP2D6 (P10635 whole entry): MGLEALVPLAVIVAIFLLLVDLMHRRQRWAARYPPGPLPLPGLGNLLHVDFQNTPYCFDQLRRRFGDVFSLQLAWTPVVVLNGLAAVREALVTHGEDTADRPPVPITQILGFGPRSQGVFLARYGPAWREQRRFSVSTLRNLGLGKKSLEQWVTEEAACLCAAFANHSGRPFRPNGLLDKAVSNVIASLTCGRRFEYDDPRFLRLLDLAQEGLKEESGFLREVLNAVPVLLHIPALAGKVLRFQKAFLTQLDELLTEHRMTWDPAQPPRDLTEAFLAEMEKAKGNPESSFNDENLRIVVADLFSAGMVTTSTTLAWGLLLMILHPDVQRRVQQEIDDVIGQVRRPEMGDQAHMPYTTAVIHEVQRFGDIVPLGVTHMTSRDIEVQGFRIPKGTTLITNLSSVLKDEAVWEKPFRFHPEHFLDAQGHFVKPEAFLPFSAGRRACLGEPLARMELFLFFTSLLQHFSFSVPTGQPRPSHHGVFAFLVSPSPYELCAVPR
How it was run: as §1

[9] = Single-dose pharmacokinetics in mice; assay type: in vivo, male CD1 mice
[10] = tested on: Salmonella typhimurium tester strains TA98, TA100, TA1535, TA1537 and Escherichia coli strain WP2 uvrA; assay: Ames bacterial reverse mutation assay; conditions: 1.4 × 10^−7 to 2.3 mM
[11] = target: cloned hERG potassium channels (Homo sapiens, UniProt Q12809); assay: hERG assay, automated patch clamp; assay type: cell-based
Chain of cloned hERG potassium channels (Q12809 whole entry): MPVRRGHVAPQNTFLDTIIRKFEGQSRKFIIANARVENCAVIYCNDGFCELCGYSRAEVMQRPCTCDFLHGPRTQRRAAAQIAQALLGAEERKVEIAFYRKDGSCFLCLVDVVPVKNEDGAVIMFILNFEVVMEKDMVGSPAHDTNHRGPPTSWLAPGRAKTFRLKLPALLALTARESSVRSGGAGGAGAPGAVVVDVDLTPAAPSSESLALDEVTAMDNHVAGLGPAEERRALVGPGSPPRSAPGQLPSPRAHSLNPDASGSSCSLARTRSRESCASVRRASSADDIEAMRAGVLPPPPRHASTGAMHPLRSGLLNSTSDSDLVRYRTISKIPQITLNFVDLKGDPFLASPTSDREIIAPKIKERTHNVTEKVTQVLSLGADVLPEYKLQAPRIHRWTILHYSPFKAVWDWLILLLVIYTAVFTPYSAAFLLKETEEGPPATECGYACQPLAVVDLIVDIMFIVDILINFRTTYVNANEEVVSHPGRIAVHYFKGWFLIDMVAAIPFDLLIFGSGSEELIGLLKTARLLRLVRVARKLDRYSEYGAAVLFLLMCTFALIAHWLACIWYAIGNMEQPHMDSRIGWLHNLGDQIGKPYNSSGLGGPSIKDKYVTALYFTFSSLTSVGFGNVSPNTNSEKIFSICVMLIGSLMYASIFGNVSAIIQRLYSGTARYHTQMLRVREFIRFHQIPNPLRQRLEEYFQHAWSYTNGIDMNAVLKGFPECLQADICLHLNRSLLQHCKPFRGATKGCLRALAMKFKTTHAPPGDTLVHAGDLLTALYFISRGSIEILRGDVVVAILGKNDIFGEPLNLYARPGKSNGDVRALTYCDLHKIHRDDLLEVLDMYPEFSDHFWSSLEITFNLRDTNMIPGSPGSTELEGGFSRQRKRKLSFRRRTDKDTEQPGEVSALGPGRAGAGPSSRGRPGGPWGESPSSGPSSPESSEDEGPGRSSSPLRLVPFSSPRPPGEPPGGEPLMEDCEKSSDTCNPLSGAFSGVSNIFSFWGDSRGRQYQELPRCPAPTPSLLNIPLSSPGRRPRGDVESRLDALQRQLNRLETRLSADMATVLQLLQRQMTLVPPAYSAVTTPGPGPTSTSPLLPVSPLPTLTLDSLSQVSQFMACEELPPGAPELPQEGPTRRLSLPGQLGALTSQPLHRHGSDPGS
How it was run: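 Automated parallel patch clamp (QPatch II) was run at room temperature on HEK293 cells expressing KCNH2. Compound was applied at 0.1, 1, 10 and 100 μM (n ≥ 3), at least 6 min per concentration, from DMSO stocks diluted into HEPES-buffered saline. Cisapride 0.05 μM served as positive control. % current inhibition came from steady-state currents before and after each application.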

[12] = Single-dose safety observation and gross necropsy in mice; assay type: in vivo, male CD1 mice
How it was run: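 Male CD1 mice (n = 3/group) were housed individually in metabolic cages and fasted 4 h, with food returned 2 h post-dose. They received one oral gavage of 25, 50 or 100 mg kg−1 (2.5–10 mg mL−1; 10 mL kg−1) in 40% DMSO/60% 0.5% methyl cellulose. Animals were monitored 14 days and weighed pre-dose and on days 7 and 14. CO2 euthanasia was followed by gross necropsy.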

[13] = Bidirectional Caco-2 cell permeability assay; assay type: in vitro ADME; conditions: human
CYP2C19 = CYP2C19 (Homo sapiens, UniProt P33261); assay: Human liver microsome CYP inhibition assay, CYP2C19; assay type: biochemical; conditions: human liver microsomes
Chain of CYP2C19 (P33261 whole entry): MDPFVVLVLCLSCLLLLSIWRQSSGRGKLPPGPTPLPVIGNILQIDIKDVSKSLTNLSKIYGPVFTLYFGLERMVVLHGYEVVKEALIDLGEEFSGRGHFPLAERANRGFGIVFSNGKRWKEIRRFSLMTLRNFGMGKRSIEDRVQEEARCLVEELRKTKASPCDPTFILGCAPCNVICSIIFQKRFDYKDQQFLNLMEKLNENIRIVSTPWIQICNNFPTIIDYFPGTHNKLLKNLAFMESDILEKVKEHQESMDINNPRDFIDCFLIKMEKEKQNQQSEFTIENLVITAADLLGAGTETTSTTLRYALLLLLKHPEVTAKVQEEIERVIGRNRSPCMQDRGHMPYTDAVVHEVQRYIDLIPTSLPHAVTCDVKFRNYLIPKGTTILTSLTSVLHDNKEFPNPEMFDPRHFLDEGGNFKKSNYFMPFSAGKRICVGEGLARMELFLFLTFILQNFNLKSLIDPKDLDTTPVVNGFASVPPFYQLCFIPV
How it was run: as §1

[14] = monitored 14 days after single oral dose
[15] = continuous exposure, 50 and 100 μM
[16] = male, CD1, mouse, plasma, po, 100 mg/kg

Nc1nc2[nH]cc(CCc3ccc(C(=O)N[C@@H](CCC(=O)O)C(=O)O)cc3)c2c(=O)[nH]1 [pemetrexed, reference compound]
inhibition at 50 µM (PCFT transporter): 62%

Cc1ccc(NC(=O)N2Cc3[nH]cnc3C[C@H]2c2nc(-c3ccc4c(c3)OCO4)no2)cc1 [MPOL_D_1, (6S)-6-[3-(2H-1,3-benzodioxol-5-yl)-1,2,4-oxadiazol-5-yl]-N-(4-methylphenyl)3H,4H,5H,6H,7H-imidazo[4,5-c]pyridine-5-carboxamide]
effect on lifespan (C. elegans strain N2; dose range 1–100 μM, compared with MPOL_B_1): did not exhibit similar effects

CC(=O)N1CCC(C(=O)N2CCN3C(=O)c4cc(-c5ccccc5)ccc4NC(=O)C3C2)CC1 (centres unmarked) [MPOL_B_1, 13-(1-acetylpiperidine-4-carbonyl)-5-phenyl-1,9,13-triazatricyclo[9.4.0.03,8]pentadeca-3(8),4,6-triene-2,10-dione]
inhibition at 5 min, 50 µM (CYP2C9): 11.4%
inhibition at 5 min, 50 µM (CYP1A2): 5.2%
inhibition at 5 min, 50 µM (CYP2C8): 4.9%
Stability in human plasma [1]: >90% after 4 h
inhibition at 5 min, 50 µM (CYP2B6): 0%
inhibition at 50 µM (PCFT transporter): 42%
fraction unbound at 6 h, 2 μM [2]: 0.525 ± 0.08
Stability in mouse microsomes [3]: 83% after 2 h
gross necropsy ([4]; group 1, 100 mg kg^−1): enlarged stomach and caecum and blood in the abdominal cavity
gross necropsy ([4]; highest dose (200 mg kg^−1)): no organ pathologies or other abnormalities
body weight loss [4, 14]: no significant body weight loss
signs of illness [4, 14]: no signs of illness
inhibition at 5 min, 50 µM (CYP3A4): 22.5%
Stability in human microsomes [5]: >90% after 2 h
Hep2 cells cytotoxicity (HepG2 cells): Not significant
maximal lifespan (C. elegans strain N2; 50 μM): 35 days
maximal lifespan (C. elegans strain N2; 100 μM): 35 days
increase of lifespan (C. elegans strain N2; C. elegans): up to 30%
longer maximal lifespan (C. elegans strain N2; [15]): ~30%
longer mean lifespan (C. elegans strain N2; [15]): ~30%
Stability in mouse plasma [6]: >90% after 4 h
fraction unbound at 6 h, 2 μM [7]: 0.294 ± 0.059
systemic bioavailability in rats, times lower than in mice [8]: approximately 10 times
inhibition at 5 min, 50 µM (CYP2D6): 16.9%
concentration of the drug in fecal samples ([9]; collected 24 hours after oral administration): 5 to 10 mg/g
AUC(0-t) [9, 16]: 2380 ± 1180 ng·h/mL
Cmax [9, 16]: 416 ± 67 ng/mL
Tmax [9, 16]: 1.7 ± 0.6 h
half-life [9, 16]: 5.7 ± 4.1 h
systemic bioavailability (dose proportionality of AUC) ([9]; mice, oral gavage 25, 50 and 100 mg kg^−1): became saturated at doses of 50 mg kg^−1 and above
Ames mutagenicity test [10]: Not mutagenic
IC50 [11]: 87 µM
gross necropsy ([12]; group 2, 50 mg kg^−1): had an enlarged stomach when gross necropsy was performed, and another from the same group had dark patches on the lungs
gross necropsy ([12]; highest dose (100 mg kg^−1)): no organ pathologies or other abnormalities; also recorded: No abnormalities
body weight loss [12, 14]: no significant body weight loss
signs of illness [12, 14]: no signs of illness
Papp A→B at 2 h, 10 μM [13]: 0.37 ×10⁻⁶ cm/s
Papp B→A at 2 h, 10 μM [13]: 7.17 ×10⁻⁶ cm/s
inhibition at 5 min, 50 µM (CYP2C19): 19.4%
